From ChEMBL document CHEMBL2202972, “Synthesis and biological evaluation of 2-substituted-4-(3',4',5'-trimethoxyphenyl)-5-aryl thiazoles as anticancer agents” (Bioorg Med Chem, 2012) come the findings set out here.

The nature of test [1]: Inhibition of bovine brain tubulin polymerization preincubated for 15 mins by turbidimetric analysis. More on the design: species or system Bos taurus. An outline of the steps: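 Bovine brain tubulin (10 μM) in glutamate buffer preincubated with varying compound concentrations for 15 min at 30 °C, then chilled to 0 °C. GTP 0.4 mM added and mixtures warmed to 30 °C in a spectrophotometer; assembly followed by turbidity at 350 nm.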

Test [2] concerns HeLa. Briefly: Antiproliferative activity against human HeLa cells after 72 hrs by MTT assay. It counts as functional, cell-based. A general note: Formazan colour is commonly taken as a measure of viable cells.
The test system of test [3] is MCF7. Briefly: Antiproliferative activity against human MCF7 cells after 72 hrs by MTT assay. It counts as functional, cell-based. The note with it: MCF7, 72 h.
In test [4] the test system is A549. Briefly: Antiproliferative activity against human A549 cells after 72 hrs by MTT assay. It counts as functional, cell-based. The note with it: A549, 72 h.
The subject of test [5] is HT-29. Briefly: Antiproliferative activity against human HT-29 cells after 72 hrs by MTT assay. It counts as functional, cell-based. The note with it: HT-29, 72 h.
Test [6] concerns HL-60. The experiment in a line: Antiproliferative activity against human HL60 cells after 72 hrs by MTT assay. The note with it: HL-60, 72 h. It counts as functional, cell-based.
The test system of test [7] is Jurkat. Briefly: Antiproliferative activity against human Jurkat cells after 72 hrs by MTT assay. It counts as functional, cell-based. An outline of the steps:
(§1)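 Cells seeded at 8 × 10³ per well and incubated 18 h at 37 °C, 5% CO₂, then exposed to a range of compound concentrations for 72 h at 37 °C. Jurkat and HL-60 were grown in RPMI-1640, the others in DMEM, with penicillin, streptomycin and 10% FBS. DMSO stocks (10 mM); DMSO ≤0.25% final. Viability by MTT. […] Mean ± SE of ≥3 independent experiments.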

For test [8], the species on record is Bos taurus. The experiment in a line: Displacement of [3H]colchicine from tubulin in bovine brain at 5 uM DEAE-cellulose filter method.
The nature of test [9]: Antiproliferative activity against human doxorubicin-resistant LoVo/DX cells overexpressing P-glycoprotein after 72 hrs by MTT assay. It counts as functional, cell-based. Put shortly:
(§2)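 Resistant sublines cultured under selection: LoVo^Doxo (doxorubicin-resistant LoVo subclone) in complete Ham's F12 with doxorubicin 0.1 μg/mL; A549-T12 in complete DMEM with taxol 12 nM. Seeded at 8 × 10³ per well, 18 h preincubation, then 72 h compound exposure at 37 °C. MTT read-out.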

Test [10] deals with CCRF-CEM. The experiment in a line: Resistance ratio of IC50 for human vinblastine-resistant CEM/VBL100 cells overexpressing P-glycoprotein to IC50 for human CEM cells. It counts as functional.
For test [11], the system named is CCRF-CEM. The experiment in a line: Antiproliferative activity against human CEM cells after 72 hrs by MTT assay. Format: functional, cell-based.
For test [12], the system named is LoVo. The experiment in a line: Resistance ratio of IC50 for human doxorubicin-resistant LoVo/DX cells overexpressing P-glycoprotein to IC50 for human LoVo cells. It counts as functional.
The test system of test [13] is A549. Briefly: Resistance ratio of IC50 for human taxol-resistant A549-T12 cells expressing tubulin mutant gene to IC50 for human A549 cells. Format: functional.
A short description of test [14]: Antiproliferative activity against human taxol-resistant A549-T12 cells expressing tubulin mutant gene after 72 hrs by MTT assay. It counts as functional, cell-based. The note with it: A549, 72 h. Put shortly: as §2
A short description of test [15]: Antiproliferative activity against human vinblastine-resistant CEM/VBL100 cells overexpressing P-glycoprotein after 72 hrs by MTT assay. Format: functional, cell-based. The note with it: CEM/VBL100, 72 h.
Test [16] deals with LoVo. Briefly: Antiproliferative activity against human LoVo cells after 72 hrs by MTT assay. It counts as functional, cell-based. Put shortly: as §1

Bounds are passed on as bounds.

A word on the IC50: it is the concentration needed to halve the response being measured. Consider `CCOc1ccc(-c2sc(N(C)C)nc2-c2cc(OC)c(OC)c(OC)c2)cc1`, for which the IC50 in [1] is over 20000 nM; in test [2] it was 3260 nM; in test [3] it was over 10000 nM; in test [4], over 10000 nM; in test [5], 6030 nM; in [6], 303 nM. In [7], this compound registered an IC50 of 4150 nM.
The term inhibition denotes the drop in the measured response relative to a control, in per cent. The low end stands for a response near the control, the high end for a response far below the control. For the compound `CNc1nc(-c2cc(OC)c(OC)c(OC)c2)c(-c2ccc3ccccc3c2)s1`, the IC50 was found to be 960 nM in [1]; 128 nM in test [2]; 21.1 nM in [3]; 151 nM in [4]; 38.2 nM in test [5]; 143 nM in [6]. 51.1 nM corresponded to half-maximal inhibition in test [7] (IC50). The same compound had an inhibition in test [8] of 78%.
`COc1cccc2c1C(=O)c1c(O)c3c(c(O)c1C2=O)C[C@@](O)(C(=O)CO)C[C@@H]3O[C@H]1C[C@H](N)[C@H](O)[C@H](C)O1` [DOXORUBICIN]: the IC50 in test [9] came out at 13200 nM.
On to `CC[C@]1(O)C[C@@H]2CN(CCc3c([nH]c4ccccc34)[C@@](C(=O)OC)(c3cc4c(cc3OC)N(C)[C@H]3[C@@](O)(C(=O)OC)[C@H](OC(C)=O)[C@]5(CC)C=CCN6CC[C@]43[C@@H]65)C2)C1` [VINBLASTINE], for which the “Ratio IC50” value in test [10] turned out to be 256.2.
On to `COc1cc(-c2nc(C)sc2-c2ccc(C(F)(F)F)cc2)cc(OC)c1OC`, for which the IC50 was 3830 nM in test [2]; over 10000 nM in test [3]; 4290 nM in [4]; 396 nM in [5]; over 10000 nM in test [6]; 7110 nM in test [7].
With `COc1cc(-c2nc(N(C)C)sc2-c2ccc(C(F)(F)F)cc2)cc(OC)c1OC`, the concentration for half-maximal inhibition (IC50) in [1] was over 20000 nM; in [2], over 10000 nM; in [3], over 10000 nM; in [4], over 10000 nM; in test [5], over 10000 nM; in [6] it was over 10000 nM. In test [7], this compound returned an IC50 of over 10000 nM.
Regarding `CNc1nc(-c2cc(OC)c(OC)c(OC)c2)c(-c2ccc(OC)cc2)s1`, the IC50 was determined as 152 nM in test [9]; 10 nM in test [11]; 1300 nM in test [1]; 70.1 nM in test [2]; 37.6 nM in test [3]; 138 nM in [4]. For the same compound, the IC50 worked out at 125 nM in [14]; 6.3 nM in test [5]; 15 nM in [15]; 27.3 nM in [6]; 34.3 nM in test [7]; 190 nM in test [16]. Moreover, the results for the “Ratio IC50” value in test [12], in test [13] and in [10] were 0.8, 0.9 and 1.5, respectively. The inhibition in test [8] was 61%.
On to `COc1ccc(-c2sc(N(C)C)nc2-c2cc(OC)c(OC)c(OC)c2)cc1`, for which the IC50 in test [1] is over 20000 nM; in test [2] it was 3370 nM; in [3] it was 8360 nM; in test [4] it was over 10000 nM; in test [5] it was 497 nM; in test [6], 1890 nM. The compound further gave an IC50 in test [7] of 7600 nM.
Turning to `COc1ccc(-c2sc(C)nc2-c2cc(OC)c(OC)c(OC)c2)cc1`, the IC50 in test [2] was 500 nM; in test [3], 606 nM; in test [4], 2560 nM; in [5], 1420 nM; in test [6], 3430 nM; in [7], 1760 nM.
For `COc1cc(-c2nc(N(C)C)sc2-c2ccc(C)cc2)cc(OC)c1OC`, the half-maximal inhibitory concentration (IC50) in test [1] was over 20000 nM; in test [2], 4140 nM; in test [3], over 10000 nM; in [4] it was 3960 nM; in [5], 3920 nM; in test [6] it was 3480 nM. For the same compound, the IC50 in test [7] worked out at 6660 nM.
As for `COc1cc(-c2nc(C)sc2-c2ccc(C)cc2)cc(OC)c1OC`, the IC50 in test [2] was 1100 nM; in [3], 1740 nM; in [4], 1950 nM; in [5] it was 722 nM; in test [6], 1510 nM; in test [7], 517 nM.
In the case of `COc1cc(-c2nc(N(C)C)sc2-c2ccc3ccccc3c2)cc(OC)c1OC`, the IC50 is over 20000 nM in [1]; 1400 nM in [2]; 2380 nM in test [3]; 2900 nM in test [4]; 729 nM in [5]; 2570 nM in [6]. The same compound showed an IC50 in test [7] of 836 nM.
Turning to `CCOc1ccc(-c2sc(C)nc2-c2cc(OC)c(OC)c(OC)c2)cc1`, the IC50 in [1] worked out at 1200 nM; in test [2], 1870 nM; in test [3] it was 42.3 nM; in test [4], 3320 nM; in test [5], 487 nM; in test [6], 253 nM. The IC50 in test [7] was found to be 1740 nM. Moreover, in test [8], the inhibition turned out to be 51%.
On to `CNc1nc(-c2cc(OC)c(OC)c(OC)c2)c(-c2ccc(C)cc2)s1`, for which the IC50 in [1] amounted to 1200 nM; in [2], 69.1 nM; in test [3] it was 10.1 nM; in test [4] it was 125 nM; in test [5], 423 nM; in test [6], 18.1 nM. The same compound registered an IC50 in [7] of 19 nM. Also, the inhibition in test [8] worked out at 68%.
As to `CNc1nc(-c2cc(OC)c(OC)c(OC)c2)c(-c2ccc(C(F)(F)F)cc2)s1`, the concentration for half-maximal inhibition (IC50) came to 3400 nM in [2]; 7280 nM in [3]; 4560 nM in [4]; 1240 nM in [5]; 3170 nM in test [6]; 3010 nM in [7].
